Broadly, the ED50 is the midpoint of the dose-response relation. High values mean weaker potency, low ones greater potency. As usually defined, the EC50 is the midpoint of the concentration-response curve. One may read the half-life as the time needed for the level to fall by half in the phase considered. The LD50 is the dose expected to kill half of the subjects tested. Lower therefore signals greater toxicity.

SMILES strings stand for the structures.

These results are taken from ChEMBL document CHEMBL1123944, “Tertiary 3- and 4-haloalkylamine analogues of oxotremorine as prodrugs of potent muscarinic agonists” (J Med Chem, 1988).

Series [1] is filed under the species Mus musculus. The experiment in a line: Analgesic activity was measured by tail flick assay. The series is classed as functional. In a few lines:
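Male Swiss-Webster mice (24–30 g); drug in ice-cold saline (kept on ice ≤1 h), given ip after control reaction times were taken. Tail-flick reaction times recorded 10 min post-dose; responders were animals whose reaction time was at least twice control. Dose estimated by the up-and-down method.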
On the technique in general: In hot-plate and tail-flick tests a longer latency is read as antinociception.

Series [2] is described as follows: (§1) The equipotent molar ratio relative to oxotremorine (EPMR). It counts as ADME. In a few lines:
(§2)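 Ileum EC50 taken as a ratio to the oxotremorine EC50 in guinea pig ileum contracting in Tyrode (pH 7.4, 37 °C, 0.3 mM hexamethonium). Curves were cumulative with 2.15-fold steps. Compounds were tested as parents in ice-cold water or after pre-cyclization in pH 7.4 phosphate buffer at 37 °C. Mean ± SE.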

Series [3] relates to Mus musculus. The experiment in a line: Muscarinic activity tested by measuring salivation in mice after ip administration. The series is classed as functional. In a few lines:
(§3)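 Male Swiss-Webster mice (24–30 g); compounds in ice-cold saline, used within 1 h, given ip or iv via tail vein. Salivation was scored by touching the mouth to absorbent paper at intervals over the first 10 min. Threshold dose estimated by the up-and-down method; mean ± SE.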

The next series is filed under the species Cavia porcellus. The experiment in a line: Muscarinic activity in isolated guinea pig ileum. The series is classed as functional. Summed up: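 Guinea pig ileum in Tyrode solution (pH 7.4, 37 °C) containing 0.3 mM hexamethonium. Isotonic contractions recorded at 1 g tension. Cumulative concentration-response curves used stepwise 2.15-fold increments, with oxotremorine as reference. Parent compounds were dissolved in ice-cold water. Cyclized forms were pre-incubated in 50 mM phosphate buffer pH 7.4 at 37 °C for 30 h, 2 h or 1 min depending on the compound. EC50 given as mean ± SE over n preparations.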

Series [4] can be described thus: First order rate constant for cyclization of the compound. It counts as ADME. In a few lines: (§4)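 Haloalkylamine (1.5–2 mM) in 50 mM sodium phosphate buffer, pH 7.4, at 37 °C. Released halide measured by argentometric titration. Data fitted by nonlinear regression to θ = 1 − e^(−k1·t), giving the apparent first-order constant k1. Means ± SE of three determinations.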

Series [5] is described as follows: Half life was measured. The series is classed as ADME. In a few lines: as §4
Series [6] deals with Mus musculus. Nature of the series: Muscarinic activity tested by measuring salivation in mice after iv administration. It counts as functional. In a few lines:
as §3

Series [7] can be described thus: Toxicity was measured after iv administration. It counts as organism-based. Conditions: mouse, in vivo. Summed up: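 Male Swiss-Webster mice (24–30 g) dosed iv with compound in ice-cold saline. LD50 estimated by the up-and-down method, with mortality counted at 1 h; mean ± SE.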
Series [8] relates to Mus musculus. Nature of the series: Muscarinic activity tested by measuring tremor in mice after iv administration. The series is classed as functional. Summed up: (§5)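 Male Swiss-Webster mice (24–30 g) dosed ip or iv via tail vein with compound in ice-cold saline (held on ice ≤1 h). Intermittent spontaneous (grade 2) tremor judged visually. Threshold dose estimated by the up-and-down method; mean ± SE.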

Series [9] in a line: as §1. The series is classed as functional. In a few lines:
as §2

Series [10] relates to Mus musculus. Nature of the series: Muscarinic activity tested by measuring tremor in mice after ip administration. The series is classed as functional. Summed up:
as §5

`CN(CC#CCN1CCCC1=O)CCCCl`: the figures for the ED50 in the series listed under Mus musculus [1], in the series on Mus musculus [3] and with Mus musculus [6] were 33.3 µmol/kg, 29.3 µmol/kg and 22.4 µmol/kg, respectively. Besides, the Ratio in series [2] is on record as 2.78. Also, the response in the series listed under Cavia porcellus was half-maximal at 120 nM (EC50). The K1 in series [4] came out at 0.0016 min⁻¹. Also, the half-life in [5] came out at 436 min. Also, the median lethal dose (LD50) in [7] amounted to 245 µmol/kg.

`CN(CC#CCN1CCCC1=O)CCBr` displayed a K1 in series [4] of 0.85 min⁻¹. This molecule also had a half-life in series [5] of 0.8 min.

In the case of `CN(CC#CCN1CCCC1=O)CCCBr`, the ED50 amounted to 6.3 µmol/kg with Mus musculus [8]; 3.2 µmol/kg in the series filed under Mus musculus [1]; 6 µmol/kg in the series on Mus musculus [3]; 2.9 µmol/kg with Mus musculus [6]; 15.6 µmol/kg in the series with Mus musculus [10]. The Ratio in [9] came to 2.49. This molecule displayed a concentration giving a half-maximal response (EC50) in the series filed under Cavia porcellus of 114 nM. In addition, the K1 in series [4] amounted to 0.061 min⁻¹. The molecule also showed a half-life in [5] of 11.4 min. Further, the LD50 in series [7] was 46.7 µmol/kg.

In the case of `CN(CC#CCN1CCCC1=O)CCCCCl`, the ED50 amounted to 3.6 µmol/kg in the series with Mus musculus [8], 10.3 µmol/kg in the series filed under Mus musculus [1], 4.2 µmol/kg with Mus musculus [3] and 1.1 µmol/kg with Mus musculus [6]. Further, the Ratio in series [9] was 10.2. The EC50 in the series listed under Cavia porcellus stood at 538 nM. For the same molecule, in [4], the K1 is greater than 2 min⁻¹. The molecule also gave a half-life in series [5] of less than 0.4 min. This molecule also returned a 50% lethal dose (LD50) in series [7] of 8 µmol/kg.

`CC1CCC(=O)N1CC#CCN(C)CCCBr` (stereo not given): the ED50 in the series listed under Mus musculus [1] came to 111 µmol/kg; in the series with Mus musculus [3] it was 80.8 µmol/kg; in the series on Mus musculus [6], 38 µmol/kg. In series [9], the Ratio is 23.7. For the same molecule, in the series filed under Cavia porcellus, the EC50 worked out at 1140 nM. In series [4], the K1 is 0.0555 min⁻¹. Further, in [5], the half-life amounted to 12.5 min. This molecule also showed a median lethal dose (LD50) in series [7] greater than 250 µmol/kg.

`C[N+](C)(C)CCOC(N)=O.[Cl-]` [CARBACHOL]: in [2], the Ratio is listed as 2.6. Further, in the series filed under Cavia porcellus, the EC50 was 120 nM.

Take `CN(CC#CCN1CCCC1=O)CCCl`: the K1 in series [4] stood at 0.019 min⁻¹. In series [5], this molecule displayed a half-life of 36.5 min.

For the molecule `CN(CC#CCN1CCCC1=O)CCCI`, the ED50 was found to be 8.9 µmol/kg in the series with Mus musculus [8]; 7.7 µmol/kg in the series filed under Mus musculus [1]; 10.4 µmol/kg in the series with Mus musculus [3]; 4.5 µmol/kg in the series on Mus musculus [6]; 29.7 µmol/kg in the series with Mus musculus [10]. Moreover, the Ratio in series [9] stood at 2.95. The molecule further returned an EC50 in the series filed under Cavia porcellus of 136 nM. Further, the K1 in series [4] was found to be 0.0491 min⁻¹. The half-life in series [5] is 14.1 min. This molecule displayed a 50% lethal dose (LD50) in [7] greater than 125 µmol/kg.

For the molecule `C[N+]1(CC#CCN2CCCC2=O)CCCC1`, the Ratio in series [2] came out at 8.31. The half-maximal effective concentration (EC50) in the series filed under Cavia porcellus came to 401 nM.

For the molecule `O=C1CCCN1CC#CCN1CCCC1` [OXOTREMORINE], the median effective dose (ED50) worked out at 0.44 µmol/kg in the series with Mus musculus [8]; 0.1 µmol/kg in the series filed under Mus musculus [1]; 0.29 µmol/kg in the series with Mus musculus [3]; 0.19 µmol/kg with Mus musculus [6]; 0.59 µmol/kg in the series with Mus musculus [10]. Moreover, the Ratio in series [2] amounted to 1. In the series listed under Cavia porcellus, this molecule gave an EC50 of 44 nM.
